GPR7 antag = human neuropeptides B/W receptor 1 antagonism | P48145 | GPR7-expressing cells, fluorescence antagonist assay | inhibition, % at 4.4 µM | hit rate 1.1% among 290,000; in the data active = inhibition above about 16%, passing the limit was not always enough;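 also: cells stimulated with the agonist NPW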
Target sequence (P48145 whole entry, looked up): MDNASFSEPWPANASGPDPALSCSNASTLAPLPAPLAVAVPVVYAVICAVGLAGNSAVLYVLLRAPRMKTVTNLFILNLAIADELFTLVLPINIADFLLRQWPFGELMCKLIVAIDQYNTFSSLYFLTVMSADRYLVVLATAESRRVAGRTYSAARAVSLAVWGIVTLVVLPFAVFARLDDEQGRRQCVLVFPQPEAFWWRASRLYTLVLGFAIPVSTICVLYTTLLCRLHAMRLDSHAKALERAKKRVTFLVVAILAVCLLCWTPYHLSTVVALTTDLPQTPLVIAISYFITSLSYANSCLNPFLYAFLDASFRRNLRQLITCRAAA
CHO parental Ca = counter-screen for OX1R antagonists: effect in parental CHO cells | parental CHO-K1, ATP-induced calcium, Fluo-8 fluorescence | inhibition, % at 5.6 µM | hit rate 0.63% among 330,000 | AID 463079;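 active = inhibition above that plate's mean sample inhibition plus 3 SD, cut at about 26% in these data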
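Test system: untransfected parental CHO cell line; also added: ATP stimulus; dosing: 5.6 µM, single dose; signal: calcium-sensitive Fluo-8 fluorescence; measure: percent inhibition of ATP-evoked calcium rise, normalized to controls; benchmarks: low control ATP plus DMSO, high control DMSO only; replication: one well per compound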
OX1R antag-1 = antagonists of human orexin 1 receptor (OX1R). O43613. OX1R-expressing cells, FRET antagonist read-out. inhibition, % at 6.6 µM. hit rate 1.8% among 330,000. AID 485270; in the data active = inhibition mostly above about 38%, no sharp cut-off; inactive = mostly below about 40%
TAAR1 agonist = agonists of human TAAR1 | activation, % at 3 µM | AID 624467 | CHO RD-HGA16 TAAR1, Fluo-8 calcium fluorescence; vehicle wells 0%, saturating PEA agonist 100% | hit rate 0.99% among 360,000;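 active = activation above the mean activation of all test compounds in the run plus 3 SD, cut at about 38% in these data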
Target sequence (Q96RJ0 whole entry, looked up): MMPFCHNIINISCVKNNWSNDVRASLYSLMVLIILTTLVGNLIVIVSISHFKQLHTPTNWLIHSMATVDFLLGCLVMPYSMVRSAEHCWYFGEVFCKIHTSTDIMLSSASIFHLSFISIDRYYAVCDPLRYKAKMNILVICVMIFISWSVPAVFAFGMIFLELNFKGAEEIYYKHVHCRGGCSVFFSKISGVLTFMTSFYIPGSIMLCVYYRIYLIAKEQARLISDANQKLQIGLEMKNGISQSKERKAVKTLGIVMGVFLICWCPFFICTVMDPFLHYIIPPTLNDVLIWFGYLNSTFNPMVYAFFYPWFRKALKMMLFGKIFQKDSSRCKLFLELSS
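Test system: RD-HGA16 (CHO) cells co-expressing Gα16 and hTAAR1; dosing: one-point dosing at 3 µM (nominal); timing: 17-24 h seeding, 75 min 37 °C dye, 30 min RT; signal: kinetic Fluo-8 calcium fluorescence; read-out basis: % activation relative to PEA EC100 response; controls: DMSO and PEA EC100; replicates: n 1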
TAAR1 antag = antagonists of human TAAR1 | hit rate 1.5% among 360,000 | CHO RD-HGA16 TAAR1, Fluo-8 calcium fluorescence, antagonist | AID 624466 | inhibition, % at 3 µM | Q96RJ0;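 active = inhibition above a per-plate cutoff, the mean inhibition of test compounds on that plate plus 3 SD, cut at about 49% in these data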
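System: CHO RD-HGA16 cells bearing hTAAR1. Reagent: EC80 β-phenethylamine stimulus. Schedule: seeding 17-24 h prior, 75-min 37 °C, 30-min RT dye loading. Signal: Fluo-8 intracellular calcium dye fluorescence, real-time kinetic reads. Read-out: % inhibition from peak post-agonist over basal fluorescence ratio. Benchmarks: vehicle wells and EC80 agonist wells. Replicates: n of 1.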
OX1R antag-2 = human HCRTR1 antagonism | CHO/OX1R cells, Fluo-8 calcium fluorescence, orexin A | O43613 | inhibition, % at 5 µM | AID 434989 | hit rate 0.43% among 330,000;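 active = inhibition above its plate's threshold, mean inhibition of all tested compounds on the plate plus 3 SD, cut at about 37% in these data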
Numbers stand for hits; i = inactive; nt = no result shown. Shown are actives, neighbours in structure and some others; about 4.6% of the full set was active somewhere.

SMILES	GPR7 antag	CHO parental Ca	OX1R antag-1	TAAR1 agonist	TAAR1 antag	OX1R antag-2
CN(C)C=NC(=O)c1ccc([N+](=O)[O-])c(CS(=O)(=O)c2ccc(Cl)cc2)c1	i	i	71.7	i	i	i
O=C(CSc1nc2ncc(Br)cc2[nH]1)Nc1ccccc1-c1ccccc1	i	i	i	i	i	i
Cn1cc(C(=O)N/N=C/c2ccc3c(c2)OCO3)c2ccccc21	i	i	43.1	i	i	i
O=C1C=C(O)CC(c2ccc(Cl)c(Cl)c2)C1 (stereo unspecified)	i	i	i	i	i	i
COC(=O)c1nn(-c2ccc(-c3ccccc3)cc2)cc1O	i	i	i	i	52.3	i
Cc1ccc(S(=O)(=O)N2C[C@H]3C(=O)C[C@@H](c4cccc(C)c4)N(S(=O)(=O)c4ccc(C)cc4)[C@H]3C[C@H]2c2ccccc2)cc1	nt	nt	nt	i	i	nt
COc1ccc(CCNc2nc(-c3cccnc3)nc3ccccc23)cc1OC	i	i	i	i	63.3	i
CCCCCC[n+]1ccccc1/C=C/c1ccc(N(C)C)cc1	nt	nt	nt	i	70	nt
O=C(c1ccc(Cl)cc1)N1CCN(CCOc2ccccc2)CC1	i	i	i	i	i	i
Nc1cccc(C(=O)OCC(=O)NC2CCCc3ccccc32)c1 (stereo unspecified)	i	i	i	i	i	i
CC(Sc1nc(N)cc(N)n1)C(=O)NCCC1=CCCCC1 (stereo unspecified)	nt	i	i	38	i	i
CCC[N+](CC#CCO)(CC#Cc1ccccc1)CCC	i	i	i	i	i	i
Cc1ccc(S(=O)(=O)NC2(C(F)(F)F)NC(=O)N(c3ccccc3F)C2=O)cc1 (stereo unspecified)	i	i	i	i	i	i
CCOC(=O)C1CCCN(C2CC(=O)N(c3cccc(C(F)(F)F)c3)C2=O)C1 (stereo unspecified)	i	i	i	43	i	i
O=C(NCCCl)Nc1ncn[nH]1	nt	nt	nt	i	i	nt
N#C/C(=C/c1ccc(F)cc1)C(N)=S	i	i	i	i	i	i
Cn1c(Cc2ccccc2)nnc1SCC(=O)NC1CC1	i	i	i	i	i	i
O=C(/C=C/c1ccccc1)NC(=S)NNC(=O)c1ccco1	i	i	i	43	i	i
CCOc1c(C(N)=O)cc([N+](=O)[O-])cc1[N+](=O)[O-]	i	i	i	i	i	i
Cc1c(O)ccc(/C=N/Nc2nc(-c3cccnc3)nc3ccccc23)c1O	i	i	i	i	74	i
Cc1cc(C)n2nc(Sc3ncccc3[N+](=O)[O-])nc2n1	i	i	45	i	i	i
Cc1cccc2c1cnn2C(=O)Nc1cc(F)ccc1F	i	i	i	i	i	i
Cc1nc(NC(=O)CCc2ccccc2)ccc1Br	i	i	i	i	i	i
COc1cccc(NC(=O)CCN2C(=O)c3ccc([N+](=O)[O-])cc3C2=O)c1	i	i	50	i	i	i
O=C(Nc1ccc(N2CCOCC2)cc1)C1(c2ccc(Cl)cc2)CCC1	i	i	i	43.5	i	i
SMILES	GPR7 antag	CHO parental Ca	OX1R antag-1	TAAR1 agonist	TAAR1 antag	OX1R antag-2
c1coc(CN(Cc2ccco2)c2ncnc3c2oc2ccccc23)c1	i	36	i	nt	nt	i
Cc1ccc(C(=O)Nc2ccccc2C(=O)O)cc1NC(=O)COc1c(C)cccc1C	i	i	41.4	i	i	i
O=C(Nc1ccc(Cl)cc1)Nc1ccc(Cl)c(Cl)c1	nt	79	43	i	66	84
OCCN1CCN(CC(O)COc2ccc(Cl)cc2)CC1 (stereo unspecified)	i	i	i	i	i	i
COCCNC(=O)c1ccc(Cl)c(S(=O)(=O)Nc2cccc(C)c2C)c1	i	i	i	i	i	i
CC(=O)OC[C@@H]1CN(Cc2cccc(C(F)(F)F)c2)C[C@H](n2cnc3c(NCc4ccco4)ncnc32)O1	nt	nt	nt	i	56	nt
Cc1nc2nc(-c3cccs3)[nH]c2cc1Br	nt	i	43	i	i	i
Cn1cc(Br)c(C(=O)NNC(=O)Cc2ccc(Cl)cc2)n1	i	i	i	i	i	i
COc1ccc(-c2cc(C3CCN(c4ccc(C(C)=O)cc4[N+](=O)[O-])CC3)[nH]n2)cc1	i	50	i	i	i	i
Cc1ccccc1NC(=O)CN1C(=O)NC2(CCc3ccccc32)C1=O (stereo unspecified)	nt	i	i	i	i	i
CC1=C(C(=O)NC2CCCc3c2cnn3-c2cccc(C)c2C)OCCO1 (stereo unspecified)	i	i	67.3	i	i	i
O=C(N/N=C/c1c[nH]c2ccc(Br)cc12)c1ccc2c(c1)OCO2	i	i	68.6	i	i	i
O=S(=O)(Nc1ccc(Cc2ccncc2)cc1)N1CCCC1	i	i	i	i	i	i
Cc1cc(C)cc(N(CC(=O)Nc2ccccc2)C2=NC3CS(=O)(=O)CC3S2)c1 (stereo unspecified)	i	i	60.5	i	i	i
CCOc1ccc(C(C)=O)cc1COC(=O)C(C)N=C1NS(=O)(=O)c2ccccc21 (stereo unspecified)	i	i	i	i	i	i
COc1cccc(NC(=O)C2CCC(CNS(=O)(=O)c3cccs3)CC2)c1 (stereo unspecified)	i	i	i	i	i	i
O=C(Nc1cccc2cccnc12)c1cccc([N+](=O)[O-])c1	i	i	i	i	i	i
CC1OC(=O)c2cc3ccccc3nc21 (stereo unspecified)	nt	nt	nt	i	i	nt
CCCN(CCC)CCCNC(=O)C1CCN(S(=O)(=O)c2cccc3nsnc23)CC1	i	i	40.0	i	i	i
COC(=O)c1cc(C(=O)OCC(=O)NCc2cccs2)cc([N+](=O)[O-])c1	nt	i	30.7	i	i	i
CCCn1c(SCC(=O)Nc2ccccc2-c2ccccc2)nnc1-c1ccoc1C	i	i	59	i	i	i
COc1cccc(NC(=S)NC(C)c2ccc(OC)c(OC)c2)c1 (stereo unspecified)	i	i	75.1	i	i	i
CC(=O)NCCOc1ccc2oc3ccccc3c2c1	i	i	i	i	i	i
O=C(Nc1ccc(OCC(F)(F)C(F)F)c(C(F)(F)F)c1)c1ccccc1O	i	72.0	84.5	i	i	66.4
CCc1cc2c(COC(=O)CCNS(=O)(=O)c3cccc(C(F)(F)F)c3)cc(=O)oc2cc1O	nt	i	i	i	53	i
Cc1cccc(C(=O)OC(C)CN2CCOCC2)c1 (stereo unspecified)	i	i	i	i	i	i
CCCn1c(CNc2ccc(Br)cc2)nc2ccccc21	i	34	i	i	i	i
O=C(O)c1ccccc1/C=N/Nc1ccc(S(=O)(=O)N2CCOCC2)cc1[N+](=O)[O-]	i	i	i	i	i	i
O=C(O)CSc1c2ccccc2cc2ccccc12	i	i	53.8	i	i	i
Cc1csc(NC(=O)CCc2nc3ccccc3s2)n1	i	i	i	i	i	i

Source: PubChem BioAssay (The Scripps Research Institute Molecular Screening Center)
